Reference: ChEMBL document CHEMBL1671669, “Novel antimalarial aminoquinolines: heme binding and effects on normal or Plasmodium falciparum-parasitized human erythrocytes” (Antimicrob Agents Chemother, 2009)
Active and inactive are the calls of the source. The rule behind the calls is not given here.

Legend:
[1] = Toxicity in human RBC assessed as hemolysis at 50 uM; assay type: cell-based; conditions: erythrocyte
Outline: (§1)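 Human RBC at 5% Htc in PBS-glucose held 2 h at 37°C with a range of compound concentrations, alone or with 10 μM FP. Cells spun down; hemolysis read as A412 of released Hb in supernatant. Five experiments in triplicate.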

[2] = Toxicity in human RBC assessed as potentiation of ferriprotoporphyrin 9-induced hemolysis at 50 uM after 2hrs in presence of 10 uM; assay type: cell-based; conditions: erythrocyte; outline: as §1
[3] = Toxicity in human RBC assessed as hemolysis at 50 uM at 40 degC in presence of 10 uM ferriprotoporphyrin 9; assay type: cell-based, Erythrocyte; conditions: human red blood cells (RBC), read-out: Activity
Outline: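 Hemolysis assay as for the 37°C format (5% Htc RBC, PBS-glucose, 2 h, 10 μM FP, supernatant A412 read-out), but run at 40°C.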

[4] = Toxicity in human RBC assessed as hemolysis pretreated at 50 uM for 30 mins followed by washing and incubated with 40 uM ferriprotoporphyrin 9 for 2hrs; assay type: cell-based; conditions: erythrocyte
Outline: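 RBC exposed 30 min to 50 μM compound, washed, then held 2 h with 40 μM FP; hemolysis read from supernatant Hb at A412.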

Plasmodium falciparum [5] = assay: Antiplasmodial activity against chloroquine-susceptible Plasmodium falciparum D10; assay type: functional, organism-based
Plasmodium falciparum [6] = assay: Antiplasmodial activity against chloroquine-resistant Plasmodium falciparum W2; assay type: functional, organism-based
[7] = Drug uptake in human RBC at 50 uM in absence of 10 um ferriprotoporphyrin 9; assay type: ADME, cell-based; conditions: erythrocyte
Outline: (§2)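 Washed human RBC given 50 μM compound for 30 min at 37°C, with or without 10 μM FP. Total uptake and membrane-bound fraction measured fluorimetrically after washing and CHCl3-1 N HCl extraction. One representative experiment in triplicate.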

Erythrocyte = assay: Induction of denaturation of hemoglobin in human RBC in acidic condition assessed as denatured hemoglobin level per millimitre of packed RBC; assay type: functional
Outline: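 Fitch-Russell method: intact RBC from 50 μl packed cells brought to 10 ml in 150 mM sodium acetate pH 5.0, held 90 min at 39°C with or without compound at 100 μM. Pellets spun at 3,500 × g, washed thrice in acetate, dissolved in 10 mM Tris-HCl, 2.5% SDS, 0.2 N NaOH; denatured Hb taken as FP from A412 minus A700.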

Homo sapiens [8] = organism: Homo sapiens; assay: Binding affinity to normal human RBC membrane in presence of 15% hematocrit by fluorimetric method
Outline: (§3)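 Human A+ RBC (citrate-phosphate-dextrose, ≤10 days), washed in cold PBS, held at 15% Htc in PBS-5 mM glucose. Incubation with compound (10 to 50 μM, 50 μM for parasitized comparisons) 30 min at 37°C. Normal RBC or D10/W2-parasitized RBC at 4,0% parasitemia. Cells pelleted, washed free of unbound drug, extracted into CHCl3-1 N HCl, quinoline read by fluorescence.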

[9] = Octanol-water partition coefficient, log P of the compound; assay type: physicochemical
[10] = Distribution coefficient, log D of the compound at pH 7.4; assay type: physicochemical; conditions: octanol/water
[11] = Vacuolar accumulation ratio of the compound at pH 5.2; assay type: ADME
Outline: (§4)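 VAR taken as antilog of calculated log D7.4 minus calculated log D5.2. log D from log P and pKa values measured potentiometrically at 25°C in 0.15 M KCl (n-octanol/0.15 M KCl partitioning). LAR calculated by an earlier published procedure.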

[12] = Lipid accumulation ratio of the compound; assay type: physicochemical; outline: as §4
Homo sapiens [13] = organism: Homo sapiens; assay: Ratio of binding affinity to human RBC membrane parasitized with Plasmodium falciparum D10 to binding affinity to normal human RBC; outline: as §3
Homo sapiens [14] = organism: Homo sapiens; assay: Ratio of binding affinity to human RBC membrane parasitized with Plasmodium falciparum W2 to binding affinity to normal human RBC; outline: as §3
Plasmodium falciparum [15] = assay: Resistance index, ratio of IC50 for chloroquine-resistant Plasmodium falciparum W2 to IC50 for chloroquine-susceptible Plasmodium falciparum D10; assay type: functional
[16] = Drug uptake in human RBC at 50 uM in presence of 10 um ferriprotoporphyrin 9; assay type: ADME, cell-based; conditions: erythrocyte; outline: as §2
Ferriprotoporphyrin IX = assay: Binding affinity to ferriprotoporphyrin 9sassessed as quenching of Soret band in presence of 40% DMSO-10 mM sodium phosphate buffer at pH 6.0
Outline: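 Heme (FP, fresh stock in 0.02 N NaOH diluted in PBS) at 15 μM final in 10 mM sodium phosphate pH 6.0 with 40% DMSO, compound added at 1 to 200 μM; absorption spectra read after 2 min, Soret band quenching followed. Job's plot run in parallel (FP plus compound totalling 10 μM, A400 difference vs molar ratio). Three experiments in triplicate.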

[17] = Inhibition of beta-hematin formation by BHIA assay; assay type: functional

Compound	Activity [1]	Activity [2]	hemolysis at 50 µM [3]	Activity [4]	IC90 (Plasmodium falciparum [5])	IC90 (Plasmodium falciparum [6])	Drug uptake [7]	Activity (Erythrocyte)	Activity (Homo sapiens [8])	logP [9]	logD [10]	Ratio [11]	Ratio [12]	IC50 (Plasmodium falciparum [5])	IC50 (Plasmodium falciparum [6])	Ratio (Homo sapiens [13])	Ratio (Homo sapiens [14])	Ratio IC50 (Plasmodium falciparum [15])	Drug uptake [16]	Activity (Ferriprotoporphyrin IX)	further results
CCN(CC)CCCC(C)Nc1ccnc2cc(Cl)ccc12 (stereo not drawn) [CHLOROQUINE]	Non-toxic	Toxic	84%	Non-toxic	44.6 nM	441 nM	10%	40 nmol/h	Dose-dependent effect	–	–	–	–	–	–	–	–	–	–	–	–
Clc1ccc2c(NC[C@@H]3CCCN4CCCC[C@H]34)ccnc2c1	Non-toxic	Toxic	28%	Non-toxic	34.3 nM	54.9 nM	18%	Active	Dose-dependent effect	4.94	2.26	22600	182	26.4 nM	41.8 nM	1.5	2	1.59	50%	Active	IC50 [17]: 1.52 equiv; inhibition [17]: Dose-dependent effect
Clc1ccc2c(N[C@H]3CCCN4CCCC[C@H]34)ccnc2c1	Non-toxic	Toxic	50%	Non-toxic	35.1 nM	33.1 nM	18%	Active	Dose-dependent effect	4.57	2.69	14900	490	24.2 nM	21.3 nM	2	1.5	0.88	50%	Active	IC50 [17]: 1.12 equiv; inhibition [17]: Dose-dependent effect
